Measured values: ChEMBL document CHEMBL1773023, “Potent and selective phosphopeptide mimetic prodrugs targeted to the Src homology 2 (SH2) domain of signal transducer and activator of transcription 3” (J Med Chem, 2011)
Activity calls are given as the source filed them. The rule behind the calls is not given here.

Legend:
[1] = molecular target: T1, Signal transducer and activator of transcription 3 (Homo sapiens, UniProt P40763); experiment: Binding affinity to SH2 domain of Stat3 by fluorescence polarization assay
T1 sequence (P40763 whole entry, the tested form may be a part): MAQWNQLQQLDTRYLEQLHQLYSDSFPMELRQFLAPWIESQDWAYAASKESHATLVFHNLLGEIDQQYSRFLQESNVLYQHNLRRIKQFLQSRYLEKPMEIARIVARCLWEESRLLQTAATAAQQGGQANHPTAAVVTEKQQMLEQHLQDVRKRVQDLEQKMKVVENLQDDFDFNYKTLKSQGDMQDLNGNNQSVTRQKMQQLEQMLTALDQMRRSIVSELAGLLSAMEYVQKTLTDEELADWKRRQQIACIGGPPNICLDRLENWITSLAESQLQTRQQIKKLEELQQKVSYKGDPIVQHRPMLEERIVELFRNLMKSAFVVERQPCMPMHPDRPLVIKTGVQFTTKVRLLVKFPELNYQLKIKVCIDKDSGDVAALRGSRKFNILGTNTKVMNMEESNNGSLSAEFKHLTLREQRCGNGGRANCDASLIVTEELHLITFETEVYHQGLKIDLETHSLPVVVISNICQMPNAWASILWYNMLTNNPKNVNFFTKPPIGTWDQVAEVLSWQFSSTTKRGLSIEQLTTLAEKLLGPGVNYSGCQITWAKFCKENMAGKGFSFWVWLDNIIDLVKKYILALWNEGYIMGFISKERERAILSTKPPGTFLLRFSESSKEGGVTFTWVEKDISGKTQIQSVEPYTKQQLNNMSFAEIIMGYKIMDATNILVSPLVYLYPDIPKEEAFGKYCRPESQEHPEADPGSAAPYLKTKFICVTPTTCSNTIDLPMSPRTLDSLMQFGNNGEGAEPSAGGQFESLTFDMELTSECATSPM
Summary of the method: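 Recombinant Stat3, expressed and purified, tested against phosphopeptides and peptidomimetics in a fluorescence polarization competition assay. Affinity is reported as an inhibition constant (K_I).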

[2] = molecular target: T1, Signal transducer and activator of transcription 3; experiment: Inhibition of SH2 domain of Stat3 constitutive phosphorylation at Tyr705 in human MDA-MB-468 cells at 0.5 uM after 2 hrs by Western blotting; type: cell-based
Summary of the method: (§1)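 MDA-MB-468 cells (4×10^5/well, DMEM 10% FCS, overnight) given prodrug from freshly made 10 mM DMSO stock for 2 h. Lysates in Hepes pH 7.4 Triton buffer with phosphatase/protease inhibitors; 12 μg protein on 8% SDS-PAGE, PVDF, probed for pStat3 Y705 by ECL, then stripped and reprobed for total Stat3.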

[3] = molecular target: T1, Signal transducer and activator of transcription 3; experiment: Inhibition of SH2 domain of Stat3 constitutive phosphorylation at Tyr705 in human MDA-MB-468 cells at 0.1 uM after 2 hrs by Western blotting; type: cell-based; summary of the method: as §1
[4] = molecular target: T1, Signal transducer and activator of transcription 3; experiment: Inhibition of SH2 domain of Stat3 constitutive phosphorylation at Tyr705 in human MDA-MB-468 cells after 2 hrs by Western blotting; type: cell-based; summary of the method: as §1

Compound | Ki [1] [nM] | further results
C/C(=C\C(=O)N[C@@H](CC(C)C)C(=O)N1CCC[C@H]1C(=O)N[C@H](C)CCC(N)=O)c1ccc(OP(=O)(O)O)cc1 | 144 | 
CCCC[C@H](NC(=O)/C=C(\C)c1ccc(OP(=O)(O)O)cc1)C(=O)N1C[C@H]2C[C@H]2[C@H]1C(=O)N[C@H](C)CCC(N)=O | 66 | 
C/C(=C\C(=O)N[C@@H](CC(C)C)C(=O)N1CCC[C@H]1C(=O)NCCOC(N)=O)c1ccc(OP(=O)(O)O)cc1 | 203 | 
C/C(=C\C(=O)N[C@@H](CC(C)C)C(=O)N1CCC[C@H]1C(=O)NCCNC(N)=O)c1ccc(OP(=O)(O)O)cc1 | 94 | 
C/C(=C\C(=O)N[C@H]1CCc2cccc3c2N(C1=O)[C@H](C(=O)NCCOC(N)=O)C3)c1ccc(OP(=O)(O)O)cc1 | 188 | 
C/C(=C\C(=O)N[C@@H](CC(C)C)C(=O)N1C[C@H]2C[C@H]2[C@H]1C(=O)NCCOC(N)=O)c1ccc(OP(=O)(O)O)cc1 | 193 | 
C[C@H](CCC(N)=O)NC(=O)[C@@H]1Cc2cccc3c2N1C(=O)[C@@H](NC(=O)/C=C/c1ccc(C(F)(F)P(=O)(OCOC(=O)C(C)(C)C)OCOC(=O)C(C)(C)C)cc1)CC3 |  | inhibition [2]: Active; inhibition [3]: Active
CCCC[C@H](NC(=O)/C=C(\C)c1ccc(OP(=O)(O)O)cc1)C(=O)N1C[C@H]2C[C@H]2[C@H]1C(=O)NCCNC(N)=O | 46 | 
CC(C)(C)C(=O)OCOP(=O)(OCOC(=O)C(C)(C)C)C(F)(F)c1ccc(/C=C/C(=O)N[C@H]2CCc3cccc4c3N(C2=O)[C@H](C(=O)N[C@@H](CCC(N)=O)C(=O)NCc2ccccc2)C4)cc1 |  | inhibition [4]: Dose-dependent effect
C/C(=C\C(=O)N[C@H]1CCc2cccc3c2N(C1=O)[C@H](C(=O)N[C@@H](CCC(N)=O)C(=O)NCc1ccccc1)C3)c1ccc(C(F)(F)P(=O)(OCOC(=O)C(C)(C)C)OCOC(=O)C(C)(C)C)cc1 |  | inhibition [4]: Dose-dependent effect
